# “And” between values parts separate entries of the source, which are not always exact repeats. Equal values may be shown once.
# Test system: U2OS
# Experiment: Multiplex assay against U2OS
# Assay type: toxicity, cell-based
# Details: human
# Method in brief: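 Live cells were stained at seeding with Hoechst33342, BioTracker Green Microtubule Cytoskeleton Dye, MitoTracker Red and Annexin V Alexa Fluor 680. Following compound addition, they were imaged on a CQ1 microscope at 37°C and 5% CO2 and gated by CellPathfinder machine learning into Hoechst high-intensity objects or normal cells, with normal cells split into healthy, pyknosed or fragmented nuclei and pyknosed cells into mitotic or apoptotic. Tubulin, mitochondrial-mass and membrane-permeability phenotypes are per cents of healthy-nucleus cells.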
# [1] = 12 h, 1 µM, compound concentration 1 uM, replicate 1
# [2] = 12 h, 1 µM, compound concentration 1 uM, replicate 2
# [3] = 12 h, 10 µM, compound concentration 10 uM, replicate 1
# [4] = 12 h, 10 µM, compound concentration 10 uM, replicate 2
# [5] = 24 h, 1 µM, compound concentration 1 uM, replicate 1
# [6] = 24 h, 1 µM, compound concentration 1 uM, replicate 2
# [7] = 24 h, 10 µM, compound concentration 10 uM, replicate 1
# [8] = 24 h, 10 µM, compound concentration 10 uM, replicate 2
# [9] = 48 h, 10 µM, compound concentration 10 uM, replicate 1
# [10] = 48 h, 10 µM, compound concentration 10 uM, replicate 2
smiles,measurement,setting,value
Cc1c(Nc2ccc(S(=O)(=O)N3CCN(C)CC3)cc2F)nc2ccc(-c3cnn(C4CC4)c3)cn2c1=O,Population Apoptotic (%),[1],12%
same,Population Fragmented Nuclei (%),[1],4%
same,Population Healthy Nuclei (%),[1],91%
same,Population Hoechst High Intensity Objects (%),[1],2%
same,Population Membrane Permeable-Phenotype (%),[1],5%
same,Population Mitochondria Different-Phenotype (%),[1],15%
same,Population Mitotic Cells (%),[1],87%
same,Population Normal (%),[1],97%
same,Population Pyknosed Nuclei (%),[1],4%
same,Population Tubulin-Different-Phenotype (%),[1],18%
same,Total Cell Count,[1],160
same,Population Apoptotic (%),[2],0%
same,Population Fragmented Nuclei (%),[2],5%
same,Population Healthy Nuclei (%),[2],93%
same,Population Hoechst High Intensity Objects (%),[2],8%
same,Population Membrane Permeable-Phenotype (%),[2],10%
same,Population Mitochondria Different-Phenotype (%),[2],17%
same,Population Mitotic Cells (%),[2],100%
same,Population Normal (%),[2],91%
same,Population Pyknosed Nuclei (%),[2],1%
same,Population Tubulin-Different-Phenotype (%),[2],15%
same,Total Cell Count,[2],119
same,Population Apoptotic (%),[3],29% and 44%
same,Population Fragmented Nuclei (%),[3],21% and 30%
same,Population Healthy Nuclei (%),[3],73% and 60%
same,Population Hoechst High Intensity Objects (%),[3],34% and 46%
same,Population Mitotic Cells (%),[3],70% and 55%
same,Population Normal (%),[3],65% and 53%
same,Population Pyknosed Nuclei (%),[3],5% and 8%
same,Population Tubulin-Different-Phenotype (%),[3],12% and 27%
same,Total Cell Count,[3],201 and 120
same,Population Fragmented Nuclei (%),[4],56%
same,Population Healthy Nuclei (%),[4],42% and 39%
same,Population Hoechst High Intensity Objects (%),[4],41% and 58%
same,Population Membrane Permeable-Phenotype (%),[4],17% and 8%
same,Population Mitochondria Different-Phenotype (%),[4],11% and 23%
same,Population Mitotic Cells (%),[4],80% and 35%
same,Population Normal (%),[4],58% and 41%
same,Population Pyknosed Nuclei (%),[4],1% and 3%
same,Population Tubulin-Different-Phenotype (%),[4],11% and 8%
same,Population Apoptotic (%),[5],0%
same,Population Fragmented Nuclei (%),[5],1%
same,Population Healthy Nuclei (%),[5],95%
same,Population Hoechst High Intensity Objects (%),[5],1%
same,Population Membrane Permeable-Phenotype (%),[5],7%
same,Population Mitochondria Different-Phenotype (%),[5],7%
same,Population Mitotic Cells (%),[5],100%
same,Population Normal (%),[5],98%
same,Population Pyknosed Nuclei (%),[5],2%
same,Population Tubulin-Different-Phenotype (%),[5],17%
same,Total Cell Count,[5],173
same,Population Apoptotic (%),[6],11%
same,Population Fragmented Nuclei (%),[6],4%
same,Population Healthy Nuclei (%),[6],89%
same,Population Hoechst High Intensity Objects (%),[6],3%
same,Population Membrane Permeable-Phenotype (%),[6],8%
same,Population Mitochondria Different-Phenotype (%),[6],29%
same,Population Mitotic Cells (%),[6],88%
same,Population Normal (%),[6],96%
same,Population Pyknosed Nuclei (%),[6],6%
same,Population Tubulin-Different-Phenotype (%),[6],20%
same,Total Cell Count,[6],122
same,Population Apoptotic (%),[7],29% and 32%
same,Population Fragmented Nuclei (%),[7],15% and 33%
same,Population Healthy Nuclei (%),[7],77% and 56%
same,Population Hoechst High Intensity Objects (%),[7],27% and 49%
same,Population Membrane Permeable-Phenotype (%),[7],14% and 7%
same,Population Mitochondria Different-Phenotype (%),[7],8% and 22%
same,Population Mitotic Cells (%),[7],70% and 67%
same,Population Normal (%),[7],72% and 50%
same,Population Pyknosed Nuclei (%),[7],6% and 10%
same,Population Tubulin-Different-Phenotype (%),[7],7% and 16%
same,Total Cell Count,[7],284 and 128
same,Population Apoptotic (%),[8],22% and 60%
same,Population Fragmented Nuclei (%),[8],56% and 58%
same,Population Healthy Nuclei (%),[8],41% and 37%
same,Population Hoechst High Intensity Objects (%),[8],40% and 58%
same,Population Membrane Permeable-Phenotype (%),[8],16% and 13%
same,Population Mitochondria Different-Phenotype (%),[8],9% and 23%
same,Population Mitotic Cells (%),[8],77% and 40%
same,Population Normal (%),[8],59% and 41%
same,Population Pyknosed Nuclei (%),[8],2% and 3%
same,Population Tubulin-Different-Phenotype (%),[8],8% and 13%
same,Population Apoptotic (%),[9],43%
same,Population Fragmented Nuclei (%),[9],23%
same,Population Healthy Nuclei (%),[9],67%
same,Population Hoechst High Intensity Objects (%),[9],39%
same,Population Membrane Permeable-Phenotype (%),[9],4%
same,Population Mitochondria Different-Phenotype (%),[9],8%
same,Population Mitotic Cells (%),[9],56%
same,Population Normal (%),[9],60%
same,Population Pyknosed Nuclei (%),[9],8%
same,Population Tubulin-Different-Phenotype (%),[9],18%
same,Total Cell Count,[9],130
same,Population Apoptotic (%),[10],71%
same,Population Fragmented Nuclei (%),[10],57%
same,Population Healthy Nuclei (%),[10],38%
same,Population Hoechst High Intensity Objects (%),[10],53%
same,Population Membrane Permeable-Phenotype (%),[10],11%
same,Population Mitochondria Different-Phenotype (%),[10],17%
same,Population Mitotic Cells (%),[10],28%
same,Population Normal (%),[10],46%
same,Population Pyknosed Nuclei (%),[10],3%
same,Population Tubulin-Different-Phenotype (%),[10],8%
same,Total Cell Count,[10],45
